Reference: ChEMBL document CHEMBL1152449, “6-methyl-2,4-disubstituted pyridazin-3(2H)-ones: a novel class of small-molecule agonists for formyl peptide receptors” (J Med Chem, 2009)

Legend:
[1] = target: T1, fMet-Leu-Phe receptor (Homo sapiens, UniProt P21462); experiment: Agonist activity at FPR1 expressed in human HL60 cells assessed as induction of intracellular calcium flux by FLIPR3 calcium assay; type: functional, cell-based, HL-60
T1 sequence (P21462 whole entry): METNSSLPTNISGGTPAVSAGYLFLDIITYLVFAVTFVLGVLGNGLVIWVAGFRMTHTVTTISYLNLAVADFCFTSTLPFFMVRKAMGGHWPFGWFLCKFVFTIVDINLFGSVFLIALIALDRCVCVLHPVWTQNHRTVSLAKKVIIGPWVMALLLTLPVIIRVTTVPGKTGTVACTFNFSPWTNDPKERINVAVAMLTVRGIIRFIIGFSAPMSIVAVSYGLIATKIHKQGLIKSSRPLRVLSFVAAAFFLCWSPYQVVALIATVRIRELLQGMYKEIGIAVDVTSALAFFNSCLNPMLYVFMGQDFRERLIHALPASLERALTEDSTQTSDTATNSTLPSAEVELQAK
Procedure, shortened: (§1)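 HL-60 cells stably transfected with the receptor, grown in RPMI with 10% heat-inactivated FCS, 10 mM HEPES, antibiotics and G418 (1 mg/mL). They were then washed, resuspended in HBSS+ (2 × 10^5 cells/well) and read on a FlexStation II.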

[2] = target: T2, N-formyl peptide receptor 2 (Homo sapiens, UniProt P25090); experiment: Agonist activity at FPRL1 expressed in human HL60 cells assessed as induction of intracellular calcium flux by FLIPR3 calcium assay; type: functional, cell-based; conditions: hl-60; procedure, shortened: as §1
T2 sequence (P25090 whole entry): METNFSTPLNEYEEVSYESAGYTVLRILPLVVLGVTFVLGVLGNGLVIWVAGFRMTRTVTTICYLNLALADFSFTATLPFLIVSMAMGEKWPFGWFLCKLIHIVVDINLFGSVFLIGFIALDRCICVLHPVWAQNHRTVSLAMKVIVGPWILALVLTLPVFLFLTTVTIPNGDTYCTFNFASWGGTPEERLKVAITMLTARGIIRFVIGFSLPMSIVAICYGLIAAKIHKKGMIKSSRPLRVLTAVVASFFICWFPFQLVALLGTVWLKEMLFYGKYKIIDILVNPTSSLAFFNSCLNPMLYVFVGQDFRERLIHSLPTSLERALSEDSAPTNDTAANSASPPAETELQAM

[3] = target: T3, N-formyl peptide receptor 3 (Homo sapiens, UniProt P25089); experiment: Agonist activity at FPRL2 expressed in human HL60 cells assessed as induction of intracellular calcium flux by FLIPR3 calcium assay; type: functional, cell-based; conditions: hl-60; procedure, shortened: as §1
T3 sequence (P25089 whole entry): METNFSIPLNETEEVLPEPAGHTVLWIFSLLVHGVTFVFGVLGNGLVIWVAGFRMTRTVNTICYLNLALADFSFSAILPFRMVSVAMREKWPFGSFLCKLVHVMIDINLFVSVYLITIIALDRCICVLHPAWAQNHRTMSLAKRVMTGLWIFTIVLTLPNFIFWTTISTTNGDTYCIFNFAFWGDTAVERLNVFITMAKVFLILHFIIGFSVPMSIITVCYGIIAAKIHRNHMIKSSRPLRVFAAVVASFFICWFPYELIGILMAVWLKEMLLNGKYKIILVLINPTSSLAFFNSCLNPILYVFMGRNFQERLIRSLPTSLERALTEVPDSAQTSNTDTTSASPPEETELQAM

[4] = target: T1, fMet-Leu-Phe receptor; experiment: Agonist activity at FPR1 in human neutrophiles assessed as induction of intracellular calcium flux by FLIPR3 calcium assay; type: functional, cell-based
[5] = target: T4, fMet-Leu-Phe receptor (Homo sapiens) (UniProt P21462); experiment: Agonist activity at FPR1 expressed in human HL60 cells assessed as induction of intracellular calcium flux by FLIPR3 calcium assay relative to N-formyl-methionyl-leucyl-phenylalanine; type: functional, cell-based; conditions: HL-60
T4 sequence (whole entry): T1 sequence (P21462 whole entry)

EC50 ([1]; hl-60)	Structure (SMILES)	EC50 [2]	EC50 [3]	EC50 ([1]; read-out: EC50) [µM]	EC50 [4] [µM]	Activity [5] [%]
Not Active	COc1cccc(Cc2cc(C)nn(CC(=O)c3ccc(Br)cc3)c2=O)c1	Not Active	Not Active	–	–	–
–	COc1cccc(Cc2cc(C)nn(CC(=O)Nc3ccc4c(c3)OCO4)c2=O)c1	Not Active	Not Active	2.3	3.6	50
